Most compounds without a hit are left out; they make up all but 2.3% or so of the library.
ASAP1 inh = blocks human ASAP1-stimulated Arf1 GTP hydrolysis. Q9ULH1. GDP FP detection. hit rate 0.19% among 360,000. inhibition, % at 16.5 µM; in the data active = inhibition above about 25%
Target sequence (Q9ULH1 325-724 limits assumed): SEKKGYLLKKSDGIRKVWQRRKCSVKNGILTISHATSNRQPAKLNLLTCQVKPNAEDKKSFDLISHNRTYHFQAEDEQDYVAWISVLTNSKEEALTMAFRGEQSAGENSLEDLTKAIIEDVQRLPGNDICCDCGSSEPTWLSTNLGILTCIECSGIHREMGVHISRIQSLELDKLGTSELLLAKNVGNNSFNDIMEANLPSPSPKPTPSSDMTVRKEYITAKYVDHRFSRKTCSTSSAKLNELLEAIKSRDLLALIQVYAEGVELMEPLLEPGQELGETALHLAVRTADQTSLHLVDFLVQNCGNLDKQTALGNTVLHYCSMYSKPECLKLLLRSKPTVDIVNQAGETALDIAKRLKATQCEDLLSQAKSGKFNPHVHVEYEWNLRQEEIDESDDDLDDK
SKKanGAS inh = blocks kanamycin growth of S. pyogenes SKKanGAS strain | inhibition, % at 7.5 µM | hit rate 1.3% among 300,000 | BacTiter-Glo, 6 h;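 active = mean replicate score, as percent of positive control median, at least 50; inconclusive = mean below 50 but one replicate at or above 50; inactive = mean and every replicate below 50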;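 also: strain carries kanamycin resistance gene driven by streptokinase promoter and grows in 40 µg/ml kanamycin; loss of luminescence reflects streptokinase promoter inhibition or plain growth inhibition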
Calb FLC = affects C. albicans growth with fluconazole. C. albicans CaCi-2 + fluconazole, Alamar Blue growth, 48 h. growth inhibition, % (concentration not given with the values). hit rate 0.57% among 300,000. AID 1979;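 active = growth inhibition above about 58% in most replicates, limit read from the data, passing the limit was not always enough; inconclusive = exactly half the replicates above a set limit; inactive = most replicates below a set limit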;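 also: all wells also contain fluconazole at 8 µg/ml as a sub-toxic cotreatment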
sPLA2-III inh = Blocks human group III sPLA2 activity | QFRET BODIPY PC-A2 liposome hydrolysis, fluorescence | inhibition, % at 12.2 µM | hit rate 0.56% among 370,000;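 active = inhibition above mean plus 3 SD of compounds lying within the high and low control bounds, cut at about 19% in these data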
ARFGAP1 inh = inhibits rat ARF GTPase activating protein 1; inhibition, % at 16.5 µM; hit rate 0.26% among 360,000; Arfgap1-stimulated ARF1 GTP hydrolysis, GDP FP detection; Q62848;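 active = inhibition above a per-plate limit, mean inhibition of low control wells plus 3 SD, cut at about 25% in these data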
Target sequence (Q62848 1-136 limits assumed): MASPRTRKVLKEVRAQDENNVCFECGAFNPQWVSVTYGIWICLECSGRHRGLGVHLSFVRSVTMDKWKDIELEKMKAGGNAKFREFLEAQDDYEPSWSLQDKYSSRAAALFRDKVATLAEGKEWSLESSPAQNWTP
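Replicates: Single well per compound | Assay system: Truncated rat Arfgap1 GAP domain | Control set: No-Arfgap1 wells (100%) versus DMSO full-reaction wells (0%) | Times: Enzyme reaction 120 min at 25 °C after 20 min preincubation | Reagent: Human ARF1(Δ1-17)-GTP substrate | Measured by: Tracer-displacement fluorescence polarization with EDTA stop, 620/688 nm | Measure: Percent inhibition of Arfgap1-stimulated GTP hydrolysis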
Numbers stand for hits; i = inactive; ? = inconclusive; nt = no result given.

SMILES	ASAP1 inh	SKKanGAS inh	Calb FLC	sPLA2-III inh	ARFGAP1 inh
O=C(N[C@H](Cc1ccccc1)C(=O)NCc1ccco1)[C@H]1O[C@@H](n2ccc(=O)[nH]c2=O)[C@H](O)[C@@H]1O	i	nt	nt	i	i
C/C(=C\C(=O)OCCCCCCCCC(=O)O)C[C@@H]1OC[C@H](C[C@@H]2O[C@H]2[C@@H](C)[C@H](C)O)[C@@H](O)[C@H]1O	i	103	nt	i	i
Cc1nn(-c2ccccc2)c(C)c1/C=N/NC(=O)c1cc(-c2cccs2)[nH]n1	i	i	i	i	i
CCC(=O)N1CCc2cc(Br)c(S(=O)(=O)NCCCN(C)Cc3ccccc3)cc21	nt	nt	nt	i	nt
COc1cc(/C=N/NC(=O)c2ccc3c(c2)OCCO3)c(Br)c(Br)c1O	i	i	i	i	i
CCOC(=O)CC[C@@H]1CC[C@]2(CCCN(C(=O)C(C)(C)C)C2)O1	nt	nt	nt	i	nt
Cc1ccc(S(=O)(=O)/N=C2\C=C(NS(=O)(=O)c3ccccc3)C(=O)c3ccccc32)cc1	i	nt	nt	i	i
COc1cc(/C=C2/SC(=O)NC2=O)ccc1Oc1ccc([N+](=O)[O-])cc1[N+](=O)[O-]	i	i	i	i	i
CN(C)C(=O)N1CCc2ccc([N+](=O)[O-])cc21	i	nt	nt	i	i
O=C(OCC12CC3CC(CC(C3)C1)C2)c1ccc(NCc2cc(O)ccc2O)cc1	i	nt	nt	29	i
O=S(=O)(Nc1ccc(N=Nc2ccc(O)c3ccccc23)cc1)c1ccccc1	i	96	i	i	i
CCOC(=O)c1cnc(-n2nc(C)cc2C)nc1NNc1cc(-c2ccccc2)nc(C)n1	nt	103	i	nt	nt
CCc1sc(N(C(=O)Cc2ccccc2)c2ccc(F)cc2)nc1-c1ccccc1	i	55.0	i	i	i
CC(C)(C)c1ccc(C(=O)NC(=S)NNC(=O)COc2ccccc2)cc1	i	91	101	i	i
CO[C@H]1C=CO[C@@]2(C)Oc3c(C)c(O)c4c(O)c(c5c(c4c3C2=O)NC2(CCN(CC(C)C)CC2)N=5)=NC(=O)C(C)=CC=C[C@H](C)[C@H](O)[C@@H](C)[C@@H](O)[C@@H](C)[C@H](OC(C)=O)[C@@H]1C	nt	106.4	nt	nt	nt
Cn1c(-c2ccccc2)cc(=O)cc1-c1ccccc1	i	nt	nt	i	i
O=C(C[n+]1ccccc1)N/N=C/c1cccs1	i	i	95	i	i
C/C(=N\NC(=O)c1nn(C)c(C)c1Br)c1ccc(NC(=O)C2CCCC2)cc1	i	nt	112	i	i
Cc1ccc(Cl)cc1NC1=C/C(=N\S(=O)(=O)c2cccs2)c2ccccc2C1=O	i	95.0	i	i	i
CCCCNC(=O)c1cn(C)c2ccc(S(=O)(=O)N3CCCC3)cc2c1=O	i	i	85	i	i
Cc1nc2c(=O)oc3ccccc3c2n1-c1ccccc1	i	i	91.6	i	i
Cc1ccc2c(c1)C1NC(=S)NC(C)(O2)C1C(=O)Nc1ccc(Cl)cc1 (centres undefined)	i	i	i	i	i
C=CCn1c(COc2ccc(Cl)cc2)nnc1SCC(=O)c1ccc(-c2ccccc2)cc1	nt	nt	nt	i	nt
Cc1cccc[n+]1CC(=O)/C=C1\N(C)c2ccccc2C1(C)C	i	i	i	i	i
S=C(NCCc1ccccc1)N1CCCC1	i	i	i	i	i
SMILES	ASAP1 inh	SKKanGAS inh	Calb FLC	sPLA2-III inh	ARFGAP1 inh
Cc1[nH]c2ccccc2c1C(=O)CSc1ccccc1	i	i	i	i	i
COc1ccc(N(C(=O)Cn2nnc3ccccc32)C(C(=O)NC(C)(C)C)c2ccc(OC)c(O)c2)cc1 (centres undefined)	i	i	78	i	i
Cc1cccc(Nc2nc(N)nc(CN3CCN(C)CC3)n2)c1	i	i	i	i	i
CC1CC(C)CN(Cc2nc(N)nc(Nc3ccc4ccccc4c3)n2)C1 (centres undefined)	i	52	i	i	i
COc1ccc2c(c1)C(C)=CC(C)(C)N2S(=O)(=O)c1ccc(C)cc1	i	i	i	i	i
Cc1csc(NC(=O)COCC(=O)O)c1-c1nc2ccccc2s1	i	50	i	i	i
COc1ccc(C(=O)NC(=S)NNC(=O)c2ccc3ccccc3n2)cc1	i	i	108	i	i
COc1ccc(C(=O)CC(=O)c2ccc(C(C)(C)C)cc2)cc1	i	nt	nt	i	i
CC(=O)c1cc(-c2cccc(C(C)C)c2)c(=O)n2c1CCC2	nt	nt	nt	i	nt
O=C(c1ccc(O)cc1)c1ccc(C(=O)c2ccc(O)cc2)cc1	i	83	i	i	i
O=C(NNC(=S)NC(=O)c1ccccc1)c1ccc(O)cc1	i	74	i	i	i
Cc1cc(C)c(S(=O)(=O)/N=C2\C=C(NS(=O)(=O)c3ccccc3)C(=O)c3ccccc32)c(C)c1	i	i	i	i	i
COc1cc2c(cc1OC)CN(C(=O)c1cc(Cl)nc(Cl)c1)CC2	i	i	i	i	i
Oc1c(CN2CCc3ccccc3C2)cc(Cl)c2cccnc12	nt	89	83	nt	nt
Cc1nc2ccc(NC(=O)c3cc(Cl)ccc3F)cc2c(=O)[nH]1	nt	nt	nt	i	nt
CC(/C=C1\SC(=S)N(C(C(=O)O)c2ccccc2)C1=O)=C\c1ccccc1 (centres undefined)	i	60.6	i	i	i
O=C(Nc1cccc(S(=O)(=O)N2CCOCC2)c1)c1cnn2c(C(F)F)cc(-c3ccccc3)nc12	i	i	i	i	i
C=CCn1c(NCc2ccccc2)nc2ccccc21	i	i	i	i	i
OCCN(CCO)c1ccc(C(c2ccccc2Cl)c2ccc(N(CCO)CCO)cc2Cl)c(Cl)c1	nt	83	i	nt	nt
O=[N+]([O-])c1cccc(CON=Cc2cc(Cl)ccc2O)c1	i	nt	nt	i	i
COc1cc2oc3ccc(C#Cc4ccc(N)cc4)cc3c(=O)c2cc1OC	i	77.5	i	i	i
COc1ccc(/C=C2\SC(=O)N(CC(=O)Nc3ccc(O)cc3)C2=O)cc1OC	i	i	i	i	i
Cc1ccc(O)c(/C=N/NC(=O)Cc2ccc(Cl)cc2)c1	i	97	i	i	i
O=C1c2ccccc2CN1CCSC(=S)N1CCSCC1	nt	i	i	nt	nt
O=c1[nH]cc(N=Cc2cc([N+](=O)[O-])ccc2O)c(=O)[nH]1	nt	i	93.3	nt	nt
SMILES	ASAP1 inh	SKKanGAS inh	Calb FLC	sPLA2-III inh	ARFGAP1 inh
c1ccc(CCNc2nc(-c3ccccn3)cs2)cc1	i	121	i	i	i
O=[N+]([O-])c1ccc(O)c(-c2nc(-c3ccccc3)c(-c3cccs3)[nH]2)c1	i	102	i	i	i
O=C(O)c1ccc(-c2nc(-c3ccccc3)c(-c3cccs3)[nH]2)cc1	i	i	i	i	i
COc1cc(/C=N/NC(=O)c2cccc([N+](=O)[O-])c2)ccc1OCc1ccccc1	i	i	i	i	i
O=C(NC(=S)N1CCCCC1c1cccnc1)c1ccc(F)cc1 (centres undefined)	i	99	i	i	i
C=CCN1C[C@@H](COCc2ccccc2)OCCS1(=O)=O	i	nt	nt	i	i
OCCCCC#Cc1c(-c2ccsc2)sc2ccccc12	i	65	i	i	i
C/C(=N\NC(=O)c1ccc(C)cc1)c1c(C)[nH]n(-c2ccccc2)c1=O	i	56	i	i	i
